Results from ChEMBL document CHEMBL3875208, “2-Oxoamides based on dipeptides as selective calcium-independent phospholipase A2 inhibitors” (Bioorg Med Chem, 2017).

These compounds were tested on Phospholipase A2 group VI, Homo sapiens (assay: Inhibition of human calcium-independent group-6A iPLA2 using Triton-X-100/PAPC/arachidonyl-1-14C PAPC substrate mixed micelles at 0.091 mole_fraction by modified dole assay relative to control). Settings: not given.

inhibition | Structure (SMILES)
> 95% | CCCC[C@H](NC(=O)C(=O)CCCCc1ccc(OC)cc1)C(=O)NCC(=O)OC(C)(C)C
89.1% | CCCC[C@H](NC(=O)C(=O)CCCCc1ccc2ccccc2c1)C(=O)NCC(=O)OC(C)(C)C
87.5% | CCCC[C@H](NC(=O)C(=O)CCCCc1ccc(OC)cc1)C(=O)N[C@@H](C)C(=O)OC(C)(C)C
> 95% | CCCC[C@H](NC(=O)C(=O)CCCCc1ccc(OC)cc1)C(=O)NCC(=O)OCc1ccccc1
66.5% | CCCC[C@H](NC(=O)C(=O)CCCCc1ccc(OC)cc1)C(=O)NCC(=O)NCC(=O)OC(C)(C)C
91.1% | CCCC[C@H](NC(=O)C(=O)CCCCc1ccccc1)C(=O)NCC(=O)OC(C)(C)C

The remaining lines, values behind:

Structure (SMILES) | inhibition
CCCC[C@@H](COCC(=O)OCC)NC(=O)C(=O)CCCCc1ccc(OC)cc1 | 75.2%
COc1ccc(CCCCC(=O)C(=O)N[C@H](C(=O)NCC(=O)OC(C)(C)C)C(C)C)cc1 | 85.7%
CCCC[C@@H](COCC(=O)O)NC(=O)C(=O)CCCCc1ccc(OC)cc1 | < 25%
CC[C@H](C)[C@H](NC(=O)C(=O)CCCCc1ccc(OC)cc1)C(=O)NCC(=O)OC(C)(C)C | 81.8%
CCCC[C@@H](COCC(=O)OC(C)(C)C)NC(=O)C(=O)CCCCc1ccc(OC)cc1 | 93.6%
CCCC[C@@H](COCC(=O)OC(C)(C)C)NC(=O)C(=O)CCCCc1ccc2ccccc2c1 | 88.4%
COc1ccc(CCCCC(=O)C(=O)N[C@@H](CC(C)C)C(=O)NCCCC(=O)OC(C)(C)C)cc1 | 92.8%
CCCC[C@H](NC(=O)C(=O)CCCCc1ccc(OC)cc1)C(=O)NCCCC(=O)OCc1ccccc1 | 78.3%

The compounds below were run on Phospholipase A2 group VI, Homo sapiens (assay: Inhibition of human calcium-independent group-6A iPLA2 using Triton-X-100/PAPC/arachidonyl-1-14C PAPC substrate mixed micelles by modified dole assay). Settings: not given.

XI50 (mole fraction) | Structure (SMILES)
0.012 | CCCC[C@H](NC(=O)C(=O)CCCCc1ccc(OC)cc1)C(=O)NCC(=O)OC(C)(C)C
0.026 | CCCC[C@H](NC(=O)C(=O)CCCCc1ccc(OC)cc1)C(=O)NCC(=O)OCc1ccccc1

Each compound was assayed against T1, Phospholipase A2 group V (Homo sapiens) (UniProt P39877) (assay: Inhibition of human calcium-independent group-5 sPLA2 using Triton-X-100/PAPC/arachidonyl-1-14C PAPC substrate mixed micelles at 0.091 mole_fraction by modified dole assay relative to control). Settings: in the assay text read “group-5 sPLA2” for “calcium-independent group-5 sPLA2”.
T1 sequence (whole entry): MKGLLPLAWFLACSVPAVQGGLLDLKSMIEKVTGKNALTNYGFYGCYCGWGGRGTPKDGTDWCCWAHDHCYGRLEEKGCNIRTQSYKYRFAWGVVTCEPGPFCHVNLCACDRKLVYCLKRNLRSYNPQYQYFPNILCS
Summary of the method: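 Human GV sPLA2 activity was measured by modified Dole assay. Inhibitor was added from a 5 mM DMSO stock to give 0.091 mole fraction in substrate, and percent inhibition was recorded.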

inhibition | Structure (SMILES)
44.8% | CCCC[C@H](NC(=O)C(=O)CCCCc1ccc2ccccc2c1)C(=O)NCC(=O)OC(C)(C)C
46.6% | CCCC[C@H](NC(=O)C(=O)CCCCc1ccc(OC)cc1)C(=O)N[C@@H](C)C(=O)OC(C)(C)C
43.4% | CCCC[C@H](NC(=O)C(=O)CCCCc1ccccc1)C(=O)NCC(=O)OC(C)(C)C

More lines, now with the values behind:

Structure (SMILES) | inhibition
COc1ccc(CCCCC(=O)C(=O)N[C@H](C(=O)NCC(=O)OC(C)(C)C)C(C)C)cc1 | 47.1%
CC[C@H](C)[C@H](NC(=O)C(=O)CCCCc1ccc(OC)cc1)C(=O)NCC(=O)OC(C)(C)C | 48.2%
CCCC[C@@H](COCC(=O)OC(C)(C)C)NC(=O)C(=O)CCCCc1ccc2ccccc2c1 | 63.9%
CCCC[C@H](NC(=O)C(=O)CCCCc1ccc(OC)cc1)C(=O)NCCCC(=O)OCc1ccccc1 | 27.7%

What follows are compounds tested against T1, Phospholipase A2 group V (Homo sapiens) (assay: Inhibition of human group-5 sPLA2 using Triton-X-100/PAPC/arachidonyl-1-14C PAPC substrate mixed micelles at 0.091 mole_fraction by modified dole assay relative to control). Settings: not given.

inhibition | Structure (SMILES)
45.3% | CCCC[C@H](NC(=O)C(=O)CCCCc1ccc(OC)cc1)C(=O)NCC(=O)OC(C)(C)C
< 25% | COc1ccc(CCCCC(=O)C(=O)N[C@@H](CC(C)C)C(=O)NCCCC(=O)OC(C)(C)C)cc1
< 25% | CCCC[C@H](NC(=O)C(=O)CCCCc1ccc(OC)cc1)C(=O)NCC(=O)OCc1ccccc1
< 25% | CCCC[C@H](NC(=O)C(=O)CCCCc1ccc(OC)cc1)C(=O)NCC(=O)NCC(=O)OC(C)(C)C

Each compound was assayed against T2, Cytosolic phospholipase A2 (Homo sapiens) (UniProt P47712) (assay: Inhibition of human group-4 cPLA2 using Triton-X-100/PAPC/arachidonyl-1-14C PAPC/PIP2 substrate mixed micelles at 0.091 mole_fraction by modified dole assay relative to control). Settings: not given.
T2 sequence (whole entry): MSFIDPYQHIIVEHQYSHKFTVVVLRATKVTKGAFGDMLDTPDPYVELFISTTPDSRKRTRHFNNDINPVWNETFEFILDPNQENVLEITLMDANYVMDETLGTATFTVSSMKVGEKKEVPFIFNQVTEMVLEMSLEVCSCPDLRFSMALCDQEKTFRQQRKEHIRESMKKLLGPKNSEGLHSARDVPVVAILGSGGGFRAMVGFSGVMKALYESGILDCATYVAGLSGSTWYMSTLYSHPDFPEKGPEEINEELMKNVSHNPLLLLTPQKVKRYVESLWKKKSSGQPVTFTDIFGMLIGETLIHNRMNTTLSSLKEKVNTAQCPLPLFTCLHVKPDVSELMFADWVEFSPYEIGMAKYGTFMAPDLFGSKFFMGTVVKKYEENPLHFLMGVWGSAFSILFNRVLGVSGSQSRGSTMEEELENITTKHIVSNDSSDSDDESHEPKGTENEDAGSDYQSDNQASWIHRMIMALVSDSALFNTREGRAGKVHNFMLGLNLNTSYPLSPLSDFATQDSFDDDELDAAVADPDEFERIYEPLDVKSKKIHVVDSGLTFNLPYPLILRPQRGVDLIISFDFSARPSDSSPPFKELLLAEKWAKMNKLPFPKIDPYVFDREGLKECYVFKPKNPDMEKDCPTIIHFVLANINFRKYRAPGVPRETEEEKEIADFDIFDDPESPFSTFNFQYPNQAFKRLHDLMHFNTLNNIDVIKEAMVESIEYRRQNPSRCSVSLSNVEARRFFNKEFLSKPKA
Summary of the method: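 Buffer was 100 mM HEPES pH 7.5 with 90 μM CaCl2, 2 mM DTT and 0.1 mg/ml BSA. Activity was read by modified Dole assay with inhibitor at 0.091 mole fraction, added from a 5 mM DMSO stock, and expressed as percent inhibition.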

inhibition | Structure (SMILES)
40.2% | CCCC[C@H](NC(=O)C(=O)CCCCc1ccc(OC)cc1)C(=O)NCC(=O)OC(C)(C)C
57.5% | CCCC[C@H](NC(=O)C(=O)CCCCc1ccc2ccccc2c1)C(=O)NCC(=O)OC(C)(C)C
57.4% | CCCC[C@H](NC(=O)C(=O)CCCCc1ccc(OC)cc1)C(=O)N[C@@H](C)C(=O)OC(C)(C)C
52.3% | CCCC[C@H](NC(=O)C(=O)CCCCc1ccc(OC)cc1)C(=O)NCC(=O)OCc1ccccc1
27.1% | CCCC[C@H](NC(=O)C(=O)CCCCc1ccc(OC)cc1)C(=O)NCC(=O)NCC(=O)OC(C)(C)C
46.9% | CCCC[C@H](NC(=O)C(=O)CCCCc1ccccc1)C(=O)NCC(=O)OC(C)(C)C

Continued, compound first:

Structure (SMILES) | inhibition
COc1ccc(CCCCC(=O)C(=O)N[C@H](C(=O)NCC(=O)OC(C)(C)C)C(C)C)cc1 | 35.4%
CC[C@H](C)[C@H](NC(=O)C(=O)CCCCc1ccc(OC)cc1)C(=O)NCC(=O)OC(C)(C)C | 57.3%
CCCC[C@@H](COCC(=O)OC(C)(C)C)NC(=O)C(=O)CCCCc1ccc2ccccc2c1 | 85.5%
COc1ccc(CCCCC(=O)C(=O)N[C@@H](CC(C)C)C(=O)NCCCC(=O)OC(C)(C)C)cc1 | 58%
CCCC[C@H](NC(=O)C(=O)CCCCc1ccc(OC)cc1)C(=O)NCCCC(=O)OCc1ccccc1 | 47.9%
